Laboratory results reported in ChEMBL document CHEMBL1137767, “2-(3-Aryl-2-propenoyl)-3-methylquinoxaline-1,4-dioxides: a novel cluster of tumor-specific cytotoxins which reverse multidrug resistance” (Bioorg Med Chem, 2009).
pIC50: −log10 of the molar value. Calls of active or inactive are those of the source. The calls are words filed in the database; no cut-off is given here.

Legend:
A549 = assay: Growth inhibition of human A549 cells at 10 uM; type: functional, cell-based
Method in brief: (§1)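 Human tumor cell line panel (59 lines across leukemia, melanoma, non-small cell lung, colon, CNS, ovarian, renal, prostate, breast) treated at a single 10 uM concentration; growth inhibition recorded per line.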

OVCAR-4 = assay: Growth inhibition of human OVCAR4 cells at 10 uM; type: functional, cell-based; method in brief: as §1
T47D = assay: Growth inhibition of human T47D cells at 10 uM; type: functional, cell-based; method in brief: as §1
HSC-4 = assay: Cytotoxicity against human HSC4 cells after 48 hrs; type: functional; settings: HSC-4, 48 h
NCI-H23 = assay: Growth inhibition of human NCI-H23 cells at 10 uM; type: functional, cell-based; method in brief: as §1
OVCAR-3 = assay: Growth inhibition of human OVCAR-3 cells at 10 uM; type: functional, cell-based; method in brief: as §1
[1] = Cytotoxicity against human HPLF cells after 48 hrs; type: cell-based
U-251 = assay: Growth inhibition of human U251 cells at 10 uM; type: functional, cell-based; method in brief: as §1
HL-60 [2] = assay: Growth inhibition of human HL60 cells at 10 uM; type: functional, cell-based; method in brief: as §1
A498 = assay: Growth inhibition of human A498 cells at 10 uM; type: functional, cell-based; method in brief: as §1
DU-145 = assay: Growth inhibition of human DU145 cells at 10 uM; type: functional, cell-based; method in brief: as §1
MCF7 = assay: Growth inhibition of human MCF7 cells at 10 uM; type: functional, cell-based; method in brief: as §1
CCRF-CEM [3] = assay: Growth inhibition of human CCRF-CEM cells at 10 uM; type: functional, cell-based; method in brief: as §1
[4] = Cytotoxicity against human HPC cells after 48 hrs; type: cell-based
UACC-62 = assay: Growth inhibition of human UACC62 cells at 10 uM; type: functional, cell-based; method in brief: as §1
K562 = assay: Growth inhibition of human K562 cells at 10 uM; type: functional, cell-based; method in brief: as §1
[5] = molecular target: T1, ATP-dependent translocase ABCB1 (Homo sapiens, UniProt P08183); assay: Reversal of P-glycoprotein-mediated multidrug resistance in human MDR1 gene transfected mouse L5178Y cells assessed as fluorescence activity ratio at 200 uM by rhodamine 123 accumulation assay; type: cell-based
T1 sequence (P08183 whole entry): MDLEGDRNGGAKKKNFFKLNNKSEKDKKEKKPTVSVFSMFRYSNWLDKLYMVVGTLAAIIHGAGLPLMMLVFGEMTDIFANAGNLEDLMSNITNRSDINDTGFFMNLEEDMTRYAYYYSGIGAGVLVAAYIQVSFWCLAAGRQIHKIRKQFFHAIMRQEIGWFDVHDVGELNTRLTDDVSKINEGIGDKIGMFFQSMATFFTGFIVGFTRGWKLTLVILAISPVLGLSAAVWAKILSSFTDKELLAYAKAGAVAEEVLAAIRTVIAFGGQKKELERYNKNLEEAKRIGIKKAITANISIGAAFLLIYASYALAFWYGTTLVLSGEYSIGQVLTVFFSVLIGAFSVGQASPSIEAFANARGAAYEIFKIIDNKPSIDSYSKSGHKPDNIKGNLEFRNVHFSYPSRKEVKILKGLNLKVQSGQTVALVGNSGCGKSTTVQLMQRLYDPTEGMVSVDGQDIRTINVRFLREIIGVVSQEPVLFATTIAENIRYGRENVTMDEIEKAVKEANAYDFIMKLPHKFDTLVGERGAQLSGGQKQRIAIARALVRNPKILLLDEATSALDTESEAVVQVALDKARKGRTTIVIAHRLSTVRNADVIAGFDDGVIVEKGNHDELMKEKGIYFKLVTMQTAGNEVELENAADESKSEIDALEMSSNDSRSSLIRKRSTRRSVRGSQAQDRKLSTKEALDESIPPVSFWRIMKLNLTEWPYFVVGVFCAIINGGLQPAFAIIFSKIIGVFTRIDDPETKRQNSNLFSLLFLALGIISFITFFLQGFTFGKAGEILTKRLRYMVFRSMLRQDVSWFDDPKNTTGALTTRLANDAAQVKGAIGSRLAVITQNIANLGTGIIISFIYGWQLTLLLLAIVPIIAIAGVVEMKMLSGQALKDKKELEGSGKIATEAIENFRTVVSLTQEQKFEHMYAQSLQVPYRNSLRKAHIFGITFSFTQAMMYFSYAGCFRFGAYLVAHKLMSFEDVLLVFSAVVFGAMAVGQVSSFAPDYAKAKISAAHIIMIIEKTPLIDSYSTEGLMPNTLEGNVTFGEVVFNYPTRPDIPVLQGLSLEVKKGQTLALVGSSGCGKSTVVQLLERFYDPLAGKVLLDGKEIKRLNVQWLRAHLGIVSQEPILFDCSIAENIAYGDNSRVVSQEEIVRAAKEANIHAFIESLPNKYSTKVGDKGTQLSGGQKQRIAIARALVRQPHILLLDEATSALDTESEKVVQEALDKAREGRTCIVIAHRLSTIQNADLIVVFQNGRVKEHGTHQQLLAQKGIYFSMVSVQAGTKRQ
Method in brief: (§2)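 Murine L-5178Y lymphoma cells transfected with human MDR1 gene (P-gp-overexpressing), alongside parental cells, treated or untreated with compound; rhodamine 123 accumulation measured by fluorescence; FAR = ratio of fluorescence intensity in treated versus untreated cells, values above 1 taken as MDR reversal.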

RPMI8266 = assay: Growth inhibition of human […] cells at 10 uM; type: functional, cell-based; method in brief: as §1
PC-3 = assay: Growth inhibition of human PC3 cells at 10 uM; type: functional, cell-based; method in brief: as §1
NCI/ADR-RES = assay: Growth inhibition of human NCI/ADR-RES cells at 10 uM; type: functional, cell-based; method in brief: as §1
RXF 393 = assay: Growth inhibition of human RXF393 cells at 10 uM; type: functional, cell-based; method in brief: as §1
OVCAR-8 = assay: Growth inhibition of human OVCAR8 cells at 10 uM; type: functional, cell-based; method in brief: as §1
Hs-578T = assay: Growth inhibition of human Hs 578T cells at 10 uM; type: functional, cell-based; method in brief: as §1
M14 = assay: Growth inhibition of human M14 cells at 10 uM; type: functional, cell-based; method in brief: as §1
HOP-92 = assay: Growth inhibition of human HOP92 cells at 10 uM; type: functional, cell-based; method in brief: as §1
CAKI-1 = assay: Growth inhibition of human Caki1 cells at 10 uM; type: functional, cell-based; method in brief: as §1
CCRF-CEM [6] = assay: Growth inhibition of human CEM cells after 3 days; type: functional, cell-based; settings: 72 h
Method in brief: (§3)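 Human CEM and Molt 4/C8 T-lymphocytes were grown for three days with or without serial dilutions of the compound. IC50 is the concentration that inhibits cell growth by 50%.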

HCT-15 = assay: Growth inhibition of human HCT15 cells at 10 uM; type: functional, cell-based; method in brief: as §1
HL-60 [7] = assay: Cytotoxicity against human HL60 cells after 48 hrs; type: functional; settings: HL-60, 48 h
SW-620 = assay: Growth inhibition of human SW620 cells at 10 uM; type: functional, cell-based; method in brief: as §1
MDA-MB-468 = assay: Growth inhibition of human MDA-MB-468 cells at 10 uM; type: functional, cell-based; method in brief: as §1
HCC 2998 = assay: Growth inhibition of human HCC2998 cells at 10 uM; type: functional, cell-based; method in brief: as §1
LOX IMVI = assay: Growth inhibition of human LOXIMVI cells at 10 uM; type: functional, cell-based; method in brief: as §1
SF-295 = assay: Growth inhibition of human SF295 cells at 10 uM; type: functional, cell-based; method in brief: as §1
HSC-2 = assay: Cytotoxicity against human HSC2 cells after 48 hrs; type: functional; settings: HSC-2, 48 h
HCT-116 = assay: Growth inhibition of human HCT116 cells at 10 uM; type: functional, cell-based; method in brief: as §1
[8] = molecular target: T1, ATP-dependent translocase ABCB1; assay: Reversal of P-glycoprotein-mediated multidrug resistance in human MDR1 gene transfected mouse L5178Y cells assessed as fluorescence activity ratio at 20 uM by rhodamine 123 accumulation assay; type: cell-based; method in brief: as §2
[9] = Growth inhibition of human Molt4/C8 cells after 3 days; type: functional, cell-based; settings: MOLT-4, 72 h; method in brief: as §3
HSC-3 = assay: Cytotoxicity against human HSC3 cells after 48 hrs; type: functional; settings: HSC-3, 48 h
[10] = Cytotoxicity against human HGF cells after 48 hrs; type: cell-based
UO-31 = assay: Growth inhibition of human UO31 cells at 10 uM; type: functional, cell-based; method in brief: as §1
SNB-75 = assay: Growth inhibition of human SNB75 cells at 10 uM; type: functional, cell-based; method in brief: as §1
NCI-H460 = assay: Growth inhibition of human NCI-H460 cells at 10 uM; type: functional, cell-based; method in brief: as §1
IGROV-1 = assay: Growth inhibition of human IGROV1 cells at 10 uM; type: functional, cell-based; method in brief: as §1
NCI-H522 = assay: Growth inhibition of human NCI-H522 cells at 10 uM; type: functional, cell-based; method in brief: as §1
EKVX = assay: Growth inhibition of human EKVX cells at 10 uM; type: functional, cell-based; method in brief: as §1
MDA-MB-435 = assay: Growth inhibition of human MDA-MB-435 cells at 10 uM; type: functional, cell-based; method in brief: as §1

In the case of `Cc1c(C(=O)/C=C/c2ccc(F)cc2)[n+]([O-])c2ccccc2[n+]1[O-]`, the “growth inhibition (GI)” value (A549) was “Active”, the “growth inhibition (GI)” value (OVCAR-4) was “Active” and the “growth inhibition (GI)” value (T47D) was “Active”. The CC50 (HSC-4) was 8.1 µM, the “growth inhibition (GI)” value (NCI-H23) was “Active” and the “growth inhibition (GI)” value (OVCAR-3) was “Active”. The CC50 at 48 h [1] was 20 µM, the “growth inhibition (GI)” value (U-251) was “Active” and the “growth inhibition (GI)” value (HL-60 [2]) was “Active”. The “growth inhibition (GI)” value (A498) was “Active”, the “growth inhibition (GI)” value (DU-145) was “Active” and the “growth inhibition (GI)” value (MCF7) was “Active”. For the same compound, the “growth inhibition (GI)” value (CCRF-CEM [3]) was “Active”, the CC50 at 48 h [4] was 48 µM and the “growth inhibition (GI)” value (UACC-62) was “Active”. The “growth inhibition (GI)” value (K562) was “Active”, the Ratio [5] was 25.8 and the “growth inhibition (GI)” value (RPMI8266) was “Active”. For the same compound, the “growth inhibition (GI)” value (PC-3) was “Active”, the “growth inhibition (GI)” value (NCI/ADR-RES) was “Active” and the “growth inhibition (GI)” value (RXF 393) was “Active”. The “growth inhibition (GI)” value (OVCAR-8) was “Active”, the “growth inhibition (GI)” value (Hs-578T) was “Active” and the “growth inhibition (GI)” value (M14) was “Active”. The “growth inhibition (GI)” value (HOP-92) was “Active”, the “growth inhibition (GI)” value (CAKI-1) was “Active” and the pIC50 (CCRF-CEM [6]) was 5.00. For the same compound, the “growth inhibition (GI)” value (HCT-15) was “Active”, the CC50 (HL-60 [7]) was 4.6 µM and the “growth inhibition (GI)” value (SW-620) was “Active”. The “growth inhibition (GI)” value (MDA-MB-468) was “Active”, the “growth inhibition (GI)” value (HCC 2998) was “Active” and the “growth inhibition (GI)” value (LOX IMVI) was “Active”. For the same compound, the “growth inhibition (GI)” value (SF-295) was “Active”, the CC50 (HSC-2) was 6.2 µM and the “growth inhibition (GI)” value (HCT-116) was “Active”. For the same compound, the Ratio [8] was 4.81, the pIC50 [9] was 5.19 and the CC50 (HSC-3) was 7.7 µM. The CC50 at 48 h [10] was 31 µM, the “growth inhibition (GI)” value (UO-31) was “Active” and the “growth inhibition (GI)” value (SNB-75) was “Active”. For the same compound, the “growth inhibition (GI)” value (NCI-H460) was “Active”, the “growth inhibition (GI)” value (IGROV-1) was “Active” and the “growth inhibition (GI)” value (NCI-H522) was “Active”. For the same compound, the “growth inhibition (GI)” value (EKVX) was “Active” and the “growth inhibition (GI)” value (MDA-MB-435) was “Active”.
With `COc1ccc(/C=C/C(=O)c2c(C)[n+]([O-])c3ccccc3[n+]2[O-])cc1OC` the “growth inhibition (GI)” value (A549) was “Active”, the “growth inhibition (GI)” value (OVCAR-4) was “Active” and the “growth inhibition (GI)” value (T47D) was “Active”. For the same compound, the CC50 (HSC-4) was 38 µM, the “growth inhibition (GI)” value (NCI-H23) was “Active” and the “growth inhibition (GI)” value (OVCAR-3) was “Active”. For the same compound, the CC50 at 48 h [1] was 156 µM, the “growth inhibition (GI)” value (U-251) was “Active” and the “growth inhibition (GI)” value (HL-60 [2]) was “Active”. The “growth inhibition (GI)” value (A498) was “Active”, the “growth inhibition (GI)” value (DU-145) was “Active” and the “growth inhibition (GI)” value (MCF7) was “Active”. For the same compound, the “growth inhibition (GI)” value (CCRF-CEM [3]) was “Active”, the CC50 at 48 h [4] was 142 µM and the “growth inhibition (GI)” value (UACC-62) was “Active”. The “growth inhibition (GI)” value (K562) was “Active”, the Ratio [5] was 23 and the “growth inhibition (GI)” value (RPMI8266) was “Active”. The “growth inhibition (GI)” value (PC-3) was “Active”, the “growth inhibition (GI)” value (NCI/ADR-RES) was “Active” and the “growth inhibition (GI)” value (RXF 393) was “Active”. The “growth inhibition (GI)” value (OVCAR-8) was “Active”, the “growth inhibition (GI)” value (Hs-578T) was “Active” and the “growth inhibition (GI)” value (M14) was “Active”. The “growth inhibition (GI)” value (HOP-92) was “Active”, the “growth inhibition (GI)” value (CAKI-1) was “Active” and the pIC50 (CCRF-CEM [6]) was 4.72. The “growth inhibition (GI)” value (HCT-15) was “Active”, the CC50 (HL-60 [7]) was 14 µM and the “growth inhibition (GI)” value (SW-620) was “Active”. The “growth inhibition (GI)” value (MDA-MB-468) was “Active”, the “growth inhibition (GI)” value (HCC 2998) was “Active” and the “growth inhibition (GI)” value (LOX IMVI) was “Active”. For the same compound, the “growth inhibition (GI)” value (SF-295) was “Active”, the CC50 (HSC-2) was 25 µM and the “growth inhibition (GI)” value (HCT-116) was “Active”. The Ratio [8] was 5.01, the pIC50 [9] was 4.73 and the CC50 (HSC-3) was 31 µM. The CC50 at 48 h [10] was 117 µM, the “growth inhibition (GI)” value (UO-31) was “Active” and the “growth inhibition (GI)” value (SNB-75) was “Active”. The “growth inhibition (GI)” value (NCI-H460) was “Active”, the “growth inhibition (GI)” value (IGROV-1) was “Active” and the “growth inhibition (GI)” value (NCI-H522) was “Active”. For the same compound, the “growth inhibition (GI)” value (EKVX) was “Active” and the “growth inhibition (GI)” value (MDA-MB-435) was “Active”.
